Pemphigus Ab inh: inhibitors of pemphigus antibody binding to DSG3, primary screen, biochemical, bead-based, flow cytometry, scFv-GFP | Desmoglein-3 (Homo sapiens), P32926 | DSG3-coupled beads, scFv-anti-DSG3-GFP binding; active compounds read low | 0.48% of 310,000 active | binding (percent of control), % at 10 µM;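 active means binding more than 3 SD below its plate's average and above zero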;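 further: hits lower antibody fragment binding to DSG3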
NadD block: inhibitors of S. aureus NadD, primary screen, biochemical, colorimetric, uHTS; Nicotinate-nucleotide adenylyltransferase NadD (Staphylococcus aureus N315); purified NadD enzyme, colorimetric absorbance read-out; inhibition, % at 20 µM; 0.78% of 360,000 active; AID 602399, 2012; in the data active means inhibition above about 26%
core dimer inh: inhibitors of HCV core protein dimerization, primary screen, biochemical, TR-FRET, high-throughput. TR-FRET GST/Flag-core106 dimerization, 1536-well. inhibition, % at 5 µM. 0.33% of 300,000 active;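 active means inhibition above the mean of all tested compounds plus 3 SD, set per screening campaign, cut at about 45% in these data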
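Material: GST/Flag-tagged HCV core106 proteins. Incubation: 4 h, 22.5 °C incubation. Read-out basis: inhibition (%) from 671 over 617 nm ratio. Measured by: TR-FRET, excitation 340 nm, emission 617 and 671 nm.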
Rce1 inh: yeast Rce1p protease inhibitors, primary screen, biochemical, fluorescence, cell-free homogeneous; CAAX prenyl protease 2 (Saccharomyces cerevisiae (strain ATCC 204508 / S288c)), Q03530; yeast membranes, quenched prenylated peptide cleavage fluorescence; calls only; 0.27% of 290,000 active; AID 2563, 2010;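 active means fall in fluorescence gain of 50% or more versus controls, with final raw signal at or below 3038400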;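 further: plate controls were neutral control wells for no effect and wells lacking membranes for full effect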
TbMetRS inhib: T. brucei MetRS inhibitors, primary screen, biochemical, luminescence. inhibition, % at 11.9 µM. AID 624268, 2012. 0.4% of 360,000 active. purified T. brucei MetRS, ATP depletion, Kinase-Glo luminescence;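 active means inhibition above a per-plate cutoff of the control wells' mean inhibition plus 3 SD, cut at about 5.5% in these data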;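 further: 0% = DMSO wells median and 100% = median of wells with control inhibitor compound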
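assay system = parasite MetRS enzyme | timing = 15 min preincubation, 2 h reaction, all 25 °C | evaluation = percent inhibition relative to median high and low control wells | medium = HEPES buffer containing pyrophosphatase, BSA, spermine, DTT | compound = single dose, 11.9 µM final nominal, 0.9% final DMSO | detection = Kinase-Glo luminescence, ATP depletion format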
Active calls of the source: *; i = inactive; ? = inconclusive; . = no result given; + = active, no number. Sampled rows, rich in hits. Any-hit rate of the full collection: about 1.9%.

SMILES | Pemphigus Ab inh | NadD block | core dimer inh | Rce1 inh | TbMetRS inhib
N#CC1=C2SCC(O)(c3ccccc3)N2C(=O)CC1c1cccs1 (configuration not stated) | 126 | 1 | 1 | . | -1
CCOCc1[nH]c(=S)[nH]c(=O)c1Cc1ccc(OCC)cc1 | 110 | -8 | -1 | i | 0
Cc1ccc(NC(=O)c2cc(N3C(=O)C=CC3=O)ccc2Cl)cc1C | 89* | 24 | 25 | i | 1
CCn1c(C)nc2c(=O)oc3ccccc3c21 | 106 | 2 | -4 | + | -1
COC(=O)c1cc(/C=C/c2ccccc2)[nH]n1 | 102 | -5 | -5 | . | 0
CSc1ccccc1NC(=O)CN(C)Cc1c(O)ccc2ccccc12 | 108 | 5 | 8 | i | 0
Fc1cccc(-c2cc3nc(-c4ccccc4)cc(N4CCC5(CC4)OCCO5)n3n2)c1 | 107 | 24 | 11 | + | 0
CC1(C)C(=O)Nc2ccccc2N1C(=O)COc1ccc(S(=O)(=O)N2CCOCC2)cc1Cl | 100 | -6 | 65* | i | -1
O=C(COn1nnc2ccc(Cl)cc21)NC12CC3CC(CC(C3)C1)C2 | 86* | 1 | 3 | i | -1
CC(C)(C)c1ccc(CC(=O)N2CCC2(C)C(=O)NS(=O)(=O)c2cccc(Cl)c2)cc1 (configuration not stated) | . | 3 | . | . | 0
Cn1ccc(NC(=O)Nc2cccc([N+](=O)[O-])c2)n1 | 108 | -1 | -15 | i | -1
O=C(Oc1ccc2c(c1)OCO2)c1cc2c(s1)CCC2 | 90 | 24 | 87* | i | 0
COc1ccc(CC(=O)Nc2cc(S(=O)(=O)N3CCCCC3)ccc2C)cc1OC | 102 | 2 | 5 | i | 0
CC(C)[C@H](NC(=O)OCc1ccccc1)C(=O)OCC(=O)Nc1c(F)cccc1F | 102 | -6 | -4 | + | 0
CC(C(=O)OCC(=O)Nc1ccc(S(=O)(=O)N2CCCCC2)cc1)N1C(=O)c2ccccc2C1=O (configuration not stated) | 93 | -7 | 21 | i | 0
COc1ccc(C2=NN(C(=O)CCC(=O)O)C(c3cccs3)C2)cc1 (configuration not stated) | 120 | -8 | -2 | + | -1
Cc1ccc(/C=C2/SC(=S)N(CCCC(=O)Nc3cc([N+](=O)[O-])ccc3O)C2=O)cc1 | 101 | 51* | 1 | i | 0
Cc1ccc(NC2=Nc3ccccc3N3C2=Nc2c(c(C)nn2-c2ccccc2)C3c2ccc(O)c(O)c2)cc1 (configuration not stated) | 91* | 61* | . | . | 0
C=C(C)C(=O)Nc1cccc(C2=NOC3(C2)C[C@@H](C(N)=O)N(C(=O)[C@H]2CCC(=O)N2)C3)c1 (some centres not stated) | 97 | -9 | 81* | i | 0
CC1(C)CNC(=O)c2sc(NC(=O)CN3CCOCC3)nc2C1 | 107 | 1 | 3 | i | 0
Clc1ccc(C2Nc3cccc4cccc(c34)N2)cc1Cl | 86 | 21 | 8 | i | 0
CNCc1cc(C)n(-c2cc(S(=O)(=O)N3CCOCC3)ccc2N2CCCC2)c1C | 100 | 5 | . | . | 0
COc1ccc(-c2cc3ccc(OCc4nn[nH]n4)cc3oc2=O)cc1OC | 101 | 1 | 0 | + | 0
Cc1ccccc1NC(=O)/C(C#N)=C\c1cc(C)n(-c2ccc(C(=O)O)cc2)c1C | 96 | -6 | 9 | i | -1
O=C(NCCC1=CCCCC1)C(=O)NCc1ccncc1 | 52* | 1 | 1 | i | 0
SMILES | Pemphigus Ab inh | NadD block | core dimer inh | Rce1 inh | TbMetRS inhib
CC1(C)Cc2cccc(OCC(=O)Nc3ccccc3C(F)(F)F)c2O1 | 77* | -6 | -2 | i | -1
Cc1cnc(C(=O)Nc2c(-c3ccccc3)[nH][nH]c2=O)cn1 | . | . | . | . | -1
CCN(CC)c1ccc2c(-c3ccc(S(=O)(=O)O)cc3S(=O)(=O)[O-])c3ccc(=[N+](CC)CC)cc-3oc2c1 | ? | 5 | 68* | i | -3
CN1CCN(Cc2nc3ccccc3c(=O)n2Cc2nc(-c3ccc([N+](=O)[O-])cc3)cs2)CC1 | -160* | 5 | 3 | i | 0
Cc1ccc(-n2c3nc(=O)[nH]c(=O)c-3cc3c(C)nn(-c4ccccc4)c32)c(C)c1 | 99 | -11 | -2 | i | 0
Cc1cc2nc(/C=C/c3cccnc3)[nH]c2cc1C | 113 | -1 | . | ? | -1
CCOc1cc(/C=C2\C(=N)N3N=C(C)SC3=NC2=O)ccc1OCCOc1cccc(OC)c1 | 111 | 45* | 18 | i | 0
COc1cc(S(=O)(=O)NC2CCCCC2C)ccc1-n1cnnn1 (configuration not stated) | 82 | -6 | 1 | i | -1
CCOC(=O)c1c(C)[nH]c(C(=O)COC(=O)CCS(=O)(=O)c2ccc(C)cc2)c1C | 107 | -8 | 5 | i | 0
CCCOc1ccc(-c2nnn(CC(=O)N3CCCCC3)n2)cc1 | 88* | -6 | 3 | i | -1
CN(CC(=O)Nc1cccc(F)c1)C(=O)c1cc(-c2ccco2)nc2ccccc12 | 78 | 15 | 59* | i | 0
COc1cccc(/C=C2/SC(=S)N(CC(=O)Nc3nnc(C)s3)C2=O)c1 | 99 | 39* | . | . | 0
O=c1[nH]c(CSc2nnc(-c3ccccc3)n2-c2ccccc2)nc2ccccc12 | 74 | 1 | -17 | . | -1
O=C(Cn1cc(C(=O)c2cccs2)c2ccccc21)NC1CCCCC1 | 45* | -3 | 8 | i | 1
CCOc1ccc(NC(=O)c2ccc3c(c2)S(=O)(=O)N=C2CCCCCN23)cc1 | 78* | 0 | . | . | 0
CCN(CC)c1ccc(NC(=O)CCCCCN2C(=O)c3ccccc3C2=O)cc1 | . | 2 | -7 | i | -1
Cc1nc2cc(-c3ccsc3-n3c(C)ccc3C)[nH]n2c(=O)c1Cl | 99 | 16 | 0 | i | -1
COc1ccc(C)c2sc(NC(=O)C3=COCCO3)nc12 | 111 | 4 | 0 | + | 0
CCN1CCC2(CC1)N=C(c1ccc(F)cc1)C(=S)N2C(=O)c1ccc(C(C)(C)C)cc1 | 79 | -1 | -1 | i | -2
Cc1ccc(S(=O)(=O)N2CC(C)N(C(=O)N3CCOCC3)C2)cc1 (configuration not stated) | 99 | -1 | -9 | i | 0
CCOc1cc(NC(=O)c2ccccn2)c(OCC)cc1NC(=O)c1cccc(C)c1 | 74* | -4 | 5 | i | -1

Source: PubChem (several laboratories)
